Published values pooled from the literature.
Compare with care: the assays were run in different laboratories. pEC50, pIC50: −log10 of the molar value.
Cell line: OVCAR-3
Read-out: cell growth or viability

| Structure (SMILES) | assay | conditions | endpoint | result |
| --- | --- | --- | --- | --- |
| COc1ccc(C(=O)/C=C/c2cccc(Cl)c2Cl)cc1S(N)(=O)=O | SRB | 10 µM | inhibition | 156% |
| CC/C(=C(\c1ccccc1)c1ccc(OCCN(C)C)cc1)c1ccccc1 | ATP luminescence | 72 h | EC90 | 42900 nM |
| COc1cc(OC)c(/C=C/S(=O)(=O)Nc2ccc(OC)c(N)c2)c(OC)c1 | trypan blue | 96 h | pIC50 | 8.40 |
| Cc1cc(C)n(C(=S)[S][Au][PH](CCCCCC[PH]([Au][S]C(=S)n2nc(C)cc2C)(c2ccccc2)c2ccccc2)(c2ccccc2)c2ccccc2)n1 | – | – | GI50 | 648 nM |
| C[C@H]1O[C@@H](n2cc(F)c(=O)[nH]c2=O)[C@H](O)[C@@H]1O | CCK-8 | 48 h | pIC50 | < 4.30 |
| COc1ccc(-c2ccc(-c3ccc(C(=N)N)nc3)s2)cc1Cl | SRB | – | GI50 | 1830 nM |
| C[C@]12CC[C@@H]3c4ccc(O)cc4CC[C@H]3[C@@H]1CC[C@@H]2O | ATP luminescence | 72 h | pEC50 | 4.56 |
| COc1ccc(C(=O)/C=C/c2ccccc2Cl)cc1S(N)(=O)=O | SRB | 10 µM | inhibition | 9% |
| O=C1CCC2(Oc3cccc4cccc(c34)O2)c2c(O)ccc(O)c21 | resazurin | 72 h | pIC50 | < 4.60 |
| CSc1ccc(/C=C2\C=C(CC(=O)NS(=O)(=O)C(F)(F)F)c3cc(F)ccc32)cc1 | WST-1 | 48 h | pEC50 | ~3.80 |
| COc1ccc(C(=O)/C=C/c2cccnc2)cc1S(N)(=O)=O | SRB | 48 h | GI50 | 10200 nM |
| CC(C)C(=O)Nc1ccc([N+](=O)[O-])c(C(F)(F)F)c1 | CCK-8 | 48 h | pIC50 | 4.47 |
| COc1cccc(Oc2ccccc2NC(=O)CNC(=O)c2cccc3ccccc23)c1 | SRB | 48 h | GI50 | 100 nM |
| COc1ccc(-c2ccc(-c3ccc(C(=N)N)nc3)s2)cc1 | SRB | – | GI50 | 1820 nM |
| CC(C)c1cc(-c2n[nH]c(=O)n2-c2ccc3c(ccn3C)c2)c(O)cc1O | imaging | 24 h | pIC50 | 6.55 |
| Cc1ccc(C)c(COc2cc(NC(=O)c3ccc4c(c3)OCO4)ccc2N(C)S(C)(=O)=O)c1 | SRB | 48 h | GI50 | 39.6 nM |
